Calls of active or inactive are those of the source. No cut-off for these calls is given here.
Columns and labels:
[1] = molecular target: T1, NAD-dependent protein deacetylase sirtuin-1 (Homo sapiens) (UniProt Q96EB6); experiment: Inhibition of 50 nM N-terminal His6-tagged recombinant human SIRT1 expressed in Escherichia coli at 100 uM using RHKK(Ac)W-NH2 as substrate after 30 mins by UV detection-based HPLC method
T1 sequence (whole entry): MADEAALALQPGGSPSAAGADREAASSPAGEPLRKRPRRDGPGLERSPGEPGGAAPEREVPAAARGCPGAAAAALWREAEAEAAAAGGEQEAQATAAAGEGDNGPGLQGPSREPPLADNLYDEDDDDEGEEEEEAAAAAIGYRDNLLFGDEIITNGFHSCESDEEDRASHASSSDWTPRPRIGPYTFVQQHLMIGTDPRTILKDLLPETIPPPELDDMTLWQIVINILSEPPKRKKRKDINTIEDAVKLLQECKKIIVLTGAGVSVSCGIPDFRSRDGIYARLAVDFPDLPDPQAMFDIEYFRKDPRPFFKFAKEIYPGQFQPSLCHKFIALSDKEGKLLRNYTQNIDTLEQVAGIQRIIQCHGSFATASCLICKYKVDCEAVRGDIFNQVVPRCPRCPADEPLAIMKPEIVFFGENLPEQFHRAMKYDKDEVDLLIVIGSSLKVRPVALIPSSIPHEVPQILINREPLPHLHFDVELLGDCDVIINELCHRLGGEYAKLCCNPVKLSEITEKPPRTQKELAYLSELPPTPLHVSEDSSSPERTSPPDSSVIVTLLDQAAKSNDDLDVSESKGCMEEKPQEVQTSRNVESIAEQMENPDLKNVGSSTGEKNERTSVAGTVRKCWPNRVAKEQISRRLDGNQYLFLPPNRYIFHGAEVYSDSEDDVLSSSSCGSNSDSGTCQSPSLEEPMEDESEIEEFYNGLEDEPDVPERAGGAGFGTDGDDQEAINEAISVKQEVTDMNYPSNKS
Method in brief: (§1)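 SIRT1 (Sigma stock ~6 μM, 10% glycerol, no BSA) freshly diluted in 50 mM Tris-HCl/Tris pH 8.0. Mixture: 200 μM NAD+, 100 μM RHKK(Ac)W-NH2, 1% DMSO, optional additive (Triton X-100 0.01% v:v; BSA 1 mg/mL). Reaction started by enzyme without preincubation, run at 37 °C with conversion kept at 1–10% (30 min at 50 nM, 1 h at 25 nM, 5–10 min at 250 nM). Read-out: C18 HPLC, UV 220 nm, percent conversion from peak areas.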

[2] = molecular target: T1, NAD-dependent protein deacetylase sirtuin-1 (Homo sapiens); experiment: Inhibition of 25 nM N-terminal His6-tagged recombinant human SIRT1 expressed in Escherichia coli at 100 uM using RHKK(Ac)W-NH2 as substrate after 1 hr by UV detection-based HPLC method relative to control; method in brief: as §1
[3] = molecular target: T1, NAD-dependent protein deacetylase sirtuin-1 (Homo sapiens); experiment: Activation of 50 nM N-terminal His6-tagged recombinant human SIRT1 expressed in Escherichia coli at 100 uM using RHKK(Ac)W-NH2 as substrate after 30 mins in presence of 0.01% TX-100 by UV detection-based HPLC method relative to control; method in brief: as §1
[4] = molecular target: T1, NAD-dependent protein deacetylase sirtuin-1 (Homo sapiens); experiment: Activation of 25 nM N-terminal His6-tagged recombinant human SIRT1 expressed in Escherichia coli at 100 uM using RHKK(Ac)W-NH2 as substrate after 1 hr in presence of 0.01% TX-100 by UV detection-based HPLC method relative to control; method in brief: as §1
[5] = molecular target: T1, NAD-dependent protein deacetylase sirtuin-1 (Homo sapiens); experiment: Activation of 50 nM N-terminal His6-tagged recombinant human SIRT1 expressed in Escherichia coli at low micromolar concentration using RHKK(Ac)W-NH2 as substrate after 30 mins in presence of 0.01% TX-100 by UV detection-based HPLC method relative to control; method in brief: as §1
[6] = molecular target: T1, NAD-dependent protein deacetylase sirtuin-1 (Homo sapiens); experiment: Activation of 25 nM N-terminal His6-tagged recombinant human SIRT1 expressed in Escherichia coli at 100 uM using RHKK(Ac)W-NH2 as substrate after 1 hr in presence of 0.01% Tween 20 by UV detection-based HPLC method
Method in brief: (§2)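 Same SIRT1 HPLC deacetylation assay: 50 mM Tris-HCl/Tris pH 8.0, 200 μM NAD+, 100 μM RHKK(Ac)W-NH2, 1% DMSO. Started by enzyme addition, 37 °C. Deacetylated product separated by C18 HPLC, detected at 220 nm, and conversion computed from peak areas.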

[7] = molecular target: T1, NAD-dependent protein deacetylase sirtuin-1 (Homo sapiens); experiment: Inhibition of 8 nM N-terminal His6-tagged recombinant human SIRT1 expressed in Escherichia coli assessed as remaining activity at 100 uM using RHKK(Ac)W-NH2 as substrate by UV detection-based HPLC method relative to control; method in brief: as §2
[8] = molecular target: T1, NAD-dependent protein deacetylase sirtuin-1 (Homo sapiens); experiment: Activation of 8 nM N-terminal His6-tagged recombinant human SIRT1 expressed in Escherichia coli at 100 uM using RHKK(Ac)W-NH2 as substrate in presence of 0.01% TX-100 by UV detection-based HPLC method relative to control; method in brief: as §2
[9] = molecular target: T1, NAD-dependent protein deacetylase sirtuin-1 (Homo sapiens); experiment: Binding affinity to 25 to 100 nM N-terminal His6-tagged recombinant human SIRT1 expressed in Escherichia coli at 100 uM by 1H NMR method
[10] = Drug aggregation in deuterated phosphate buffer assessed as diffusion coefficient at 100 uM by DOSY NMR method; format: physicochemical
Method in brief: (§3)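 DOSY at 600 MHz in deuterated phosphate buffer (50 mM, pH 8.0), using stimulated echo with bipolar gradient pulses and spoil gradients. 32 F1 increments of 32 scans, relaxation delay 1 s, acquisition 0.68 s, Δ 50 ms, δ 2.2 ms, 8192 points, 6009 Hz width. Diffusion coefficients taken from residual resonances of the compound.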

[11] = Drug aggregation in deuterated phosphate buffer assessed as diffusion coefficient at 1 mM by DOSY NMR method; format: physicochemical; conditions: 1000 µM; method in brief: as §3
[12] = Drug aggregation in deuterated phosphate buffer assessed as diffusion coefficient at 100 uM in presence of 0.001% TX-100 by DOSY NMR method; format: physicochemical; method in brief: as §3
[13] = Drug aggregation in deuterated phosphate buffer assessed as diffusion coefficient at 100 uM in presence of 0.01% TX-100 by DOSY NMR method; format: physicochemical; method in brief: as §3
[14] = Drug aggregation in deuterated phosphate buffer assessed as diffusion coefficient at 100 uM in presence of 1.5 uM bovine serum albumin by DOSY NMR method; format: physicochemical; method in brief: as §3
[15] = molecular target: T1, NAD-dependent protein deacetylase sirtuin-1 (Homo sapiens); experiment: Activation of 25 nM N-terminal His6-tagged recombinant human SIRT1 expressed in Escherichia coli at 100 uM using RHKK(Ac)W-NH2 as substrate after 1 hr in presence of 0.01% TX-100 by UV detection-based HPLC method
[16] = molecular target: T2, NAD-dependent protein deacetylase sirtuin-1 (Homo sapiens, UniProt Q96EB6); experiment: Inhibition of human recombinant GST-fused SIRT1 expressed in Escherichia coli DH5-alpha using [3H]acetic acid labeled MPSDKTIGG as substrate after overnight incubation by liquid scintillation counting method
T2 sequence (Q96EB6 whole entry): T1 sequence (whole entry)

[17] = molecular target: T3, NAD-dependent protein deacetylase sirtuin-2 (Homo sapiens, UniProt Q8IXJ6); experiment: Inhibition of human recombinant GST-fused SIRT2 expressed in Escherichia coli DH5-alpha using [3H]acetic acid labeled MPSDKTIGG as substrate after overnight incubation by liquid scintillation counting method
T3 sequence (Q8IXJ6 whole entry): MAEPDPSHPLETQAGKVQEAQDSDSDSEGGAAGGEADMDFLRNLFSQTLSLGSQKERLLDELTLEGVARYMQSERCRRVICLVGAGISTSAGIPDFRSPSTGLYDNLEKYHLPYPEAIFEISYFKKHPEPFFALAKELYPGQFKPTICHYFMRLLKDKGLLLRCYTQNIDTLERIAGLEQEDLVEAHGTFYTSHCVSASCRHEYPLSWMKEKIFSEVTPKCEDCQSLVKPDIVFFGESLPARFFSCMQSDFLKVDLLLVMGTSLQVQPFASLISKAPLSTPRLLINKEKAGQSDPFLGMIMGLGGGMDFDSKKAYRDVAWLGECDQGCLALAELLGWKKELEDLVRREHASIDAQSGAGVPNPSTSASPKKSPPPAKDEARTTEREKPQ

[18] = molecular target: T1, NAD-dependent protein deacetylase sirtuin-1 (Homo sapiens); conditions: 1 uM
[19] = molecular target: T1, NAD-dependent protein deacetylase sirtuin-1 (Homo sapiens); conditions: 1 uM; remark: listed apart in the source
[20] = molecular target: T1, NAD-dependent protein deacetylase sirtuin-1 (Homo sapiens); conditions: 1 uM; remark: listed apart in the source

Q: With `CC(C)=CCC[C@]1(C)[C@@H](CC=C(C)C)C[C@]2(CC=C(C)C)C(=O)[C@@]1(CC=C(C)C)C(=O)C(C(=O)c1ccc(O)c(O)c1)=C2O` [GUTTIFERONE A] as the molecule, how does the inhibition [1] read?
A: Active

Q: And the inhibition [2]?
A: 90%

Q: What about the fold change (FC) [3] of the same molecule?
A: 2

Q: What about the fold change (FC) [4] of the same molecule?
A: 2

Q: What about the Activity [5] of the same molecule?
A: Active

Q: And the Activity [6]?
A: Active

Q: And the Activity [7]?
A: 1%

Q: And the Activity [8]?
A: 158%

Q: And the Activity [9]?
A: Active

Q: What about the D [10] of the same molecule?
A: 2.706 ×10⁻¹⁰ m2/s

Q: And the D [11]?
A: 2.246 ×10⁻¹⁰ m2/s

Q: And the D [12]?
A: 2.298 ×10⁻¹⁰ m2/s

Q: What about the D [13] of the same molecule?
A: 1.808 ×10⁻¹⁰ m2/s

Q: What about the D [14] of the same molecule?
A: 1.61 ×10⁻¹⁰ m2/s

Q: And the Activity [15]?
A: Active

Q: For `CC(C)=CCC/C(C)=C/C[C@@H]1C[C@]2(CC=C(C)C)C(=O)[C@@](CC=C(C)C)(C(=O)C(C(=O)c3ccc(O)c(O)c3)=C2O)[C@@]1(C)CCC=C(C)C` [OBLONGIFOLIN C], which IC50 [16] is on record?
A: 9 µM

Q: And the IC50 [17]?
A: 22 µM

Q: Which results are given for `CC1=CCC(C(=O)/N=C2\CC=C(S(=O)(=O)O)c3cc(S(=O)(=O)O)cc(S(=O)(=O)O)c32)=C/C1=N/C(=O)C1=CC=C/C(=N\C(=O)/N=C2\C=CC=C(C(=O)/N=C3/CC(C(=O)/N=C4\CC=C(S(=O)(=O)O)c5cc(S(=O)(=O)O)cc(S(=O)(=O)O)c54)=CC=C3C)C2)C1`?
A: inhibition [18]: Active; inhibition [19]: Active; inhibition [20]: Active

Q: With `CC(C)=CCC[C@]1(C)[C@@H](CC=C(C)C)C[C@@]2(CC=C(C)C)C(=O)[C@]1(C(=O)C(C)C)C(=O)C(CC=C(C)C)=C2OCC(=O)O` as the molecule, how does the inhibition [1] read?
A: Active

Q: What about the Activity [3] of the same molecule?
A: Active

Q: And the Activity [4]?
A: Active

Q: With `CC(C)=CCC[C@]1(C)[C@@H](CC=C(C)C)C[C@]2(CC=C(C)C)C(=O)C(CC=C(C)C)=C(O)[C@@]1(C(=O)C(C)C)C2=O` as the molecule, how does the inhibition [1] read?
A: Active

Q: What about the Activity [3] of the same molecule?
A: Active
